# Assay results from ChEMBL document CHEMBL5154945, “Discovery and Optimization of Pyrrolopyrimidine Derivatives as Selective Disruptors of the Perinucleolar Compartment, a Marker of Tumor Progression toward Metastasis” (J Med Chem, 2022).
# “And” between values parts separate entries of the source, which are not always exact repeats. Identical values can stand only once.
# What was measured:
# NCI-H522 = assay: Anticancer activity against human NCI-H522 cells assessed as cell growth inhibition; format: functional, cell-based; settings: dose 1-100 µM, DDE = dose-dependent effect
# DU-145 = assay: Anticancer activity against human DU-145 cells assessed as cell growth inhibition; format: functional, cell-based; settings: dose 1-100 µM, DDE = dose-dependent effect
# [1] = molecular target: 5-hydroxytryptamine receptor 5A (Homo sapiens) (UniProt P47898); assay: Binding affinity to 5-HT5A receptor (unknown origin) at 10000 nM by radioligand displacement assay relative to control
# [2] = molecular target: Muscarinic acetylcholine receptor M3 (Homo sapiens) (UniProt P20309); assay: Binding affinity to M3 receptor (unknown origin) at 10000 nM by radioligand displacement assay relative to control
# [3] = Clast in male C57BL/6 mouse at 50 mg/kg, ip at 48 hrs by LC-MS/MS analysis; settings: in vivo
# [4] = molecular target: GABA-A receptor; anion channel (Homo sapiens) (UniProt P14867+P47870+P18507+P28472+P48169+Q99928+Q9UN88+P34903+O00591+O14764+Q8N1C3+P18505+P78334+P47869+P31644+Q16445); assay: Binding affinity to GABAA receptor (unknown origin) at 10000 nM by radioligand displacement assay relative to control; format: protein-complex assay
# [5] = molecular target: Alpha-1A adrenergic receptor (Homo sapiens) (UniProt P35348); assay: Binding affinity to alpha1A receptor (unknown origin) at 10000 nM by radioligand displacement assay relative to control
# CCRF-CEM = assay: Anticancer activity against human CCRF-CEM cells assessed as cell growth inhibition; format: functional, cell-based; settings: dose 1-100 µM, DDE = dose-dependent effect
# 786-0 = assay: Anticancer activity against human 786-0 cells assessed as cell growth inhibition; format: functional, cell-based; settings: dose 1-100 µM, DDE = dose-dependent effect
# A549 = assay: Anticancer activity against human A549 cells assessed as cell growth inhibition; format: functional, cell-based; settings: dose 1-100 µM, DDE = dose-dependent effect
# in vitro = settings: human, PC-3M cells expressing PTB/GFP fusion protein
# MDA-MB-231 = assay: Anticancer activity against human MDA-MB-231 cells assessed as cell growth inhibition; format: functional, cell-based; settings: dose 1-100 µM, DDE = dose-dependent effect
# PC-3M [6] = assay: Antiproliferative activity against human PC-3M cells expressing PTB/GFP fusion protein assessed as cell growth inhibition at < 100 nM and measured every four hrs for 130 hrs by IncuCyte zoom live cell analysis; format: functional, cell-based; settings: DDE = dose-dependent effect
# Summary of the method: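 PC3M cells stably expressing GFP-PTB, grown in DMEM with 10% FBS and 1% penicillin/streptomycin, seeded at 1.25×10^4 cells/ml in 384-well plates and left overnight at 37 °C, 5% CO2. Compound added in DMEM to give 11 final concentrations from 10 nM to 20 μM. Brightfield images were taken every 4 h for about 130 h and scored as percent confluence.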
# SK-OV-3 = assay: Anticancer activity against human SK-OV-3 cells assessed as cell growth inhibition; format: functional, cell-based; settings: dose 1-100 µM, DDE = dose-dependent effect
# [7] = molecular target: 5-hydroxytryptamine receptor 6 (Homo sapiens) (UniProt P50406); assay: Binding affinity to 5-HT6 receptor (unknown origin) at 10000 nM by radioligand displacement assay relative to control
# [8] = mouse, in vivo, ip, 50 mg/kg, 48 h
# [9] = molecular target: D(4) dopamine receptor (Homo sapiens) (UniProt P21917); assay: Binding affinity to D4 receptor (unknown origin) at 10000 nM by radioligand displacement assay relative to control
# [10] = molecular target: Sigma non-opioid intracellular receptor 1 (Homo sapiens) (UniProt Q99720); assay: Binding affinity to sigma1 receptor (unknown origin) at 10000 nM by radioligand displacement assay relative to control
# SF-539 = assay: Anticancer activity against human SF-539 cells assessed as cell growth inhibition; format: functional, cell-based; settings: dose 1-100 µM, DDE = dose-dependent effect
# [11] = Kinetic solubility of compound
# RPMI-8226 = assay: Anticancer activity against human RPMI-8226 cells assessed as cell growth inhibition; format: functional, cell-based; settings: dose 1-100 µM, DDE = dose-dependent effect
# OVCAR-8 = assay: Anticancer activity against human OVCAR-8 cells assessed as cell growth inhibition; format: functional, cell-based; settings: dose 1-100 µM, DDE = dose-dependent effect
# [12] = Tmax in female BALB/c mouse at 5 mg/kg, ip and measured upto 48 hrs by LC-MS/MS analysis; format: ADME, organism-based; settings: in vivo
# Summary of the method: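 Fed female BALB/c mice, about 6–8 weeks old and 25–30 g, received a single IP dose of 5 or 25 mpk in NMP/PEG400/HP-β-CD aqueous vehicle (0.5 mg/mL for the 5 mpk dose). Three mice per time point were sampled up to 48 h by retro-orbital bleed under isoflurane into K2EDTA. Plasma was spun at 2000 g, 4 °C, frozen at -80 °C, and assayed by LC/MS/MS.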
# NCI-H23 = assay: Anticancer activity against human NCI-H23 cells assessed as cell growth inhibition; format: functional, cell-based; settings: dose 1-100 µM, DDE = dose-dependent effect
# [13] = molecular target: Beta-3 adrenergic receptor (Homo sapiens) (UniProt P13945); assay: Binding affinity to beta3 receptor (unknown origin) at 10000 nM by radioligand displacement assay relative to control
# PC-3M [14] = assay: Cytotoxicity against human PC-3M cells expressing PTB/GFP fusion protein assessed as reduction in ATP level at 20 uM and measured after 24 to 48 hrs by ATPlite luminescence assay; format: toxicity, cell-based; settings: time 24-48 hrs
# [15] = molecular target: Muscarinic acetylcholine receptor M1 (Homo sapiens) (UniProt P11229); assay: Binding affinity to M1 receptor (unknown origin) at 10000 nM by radioligand displacement assay relative to control
# PC-3M [16] = assay: Antiproliferative activity against human PC-3M cells expressing PTB/GFP fusion protein assessed as reduction of nucleolar volume at 1 to 30 uM measured after 24 hrs by Nucleolar-id Green Detection based confocal microscopic analysis; format: functional, cell-based; settings: dose 1-30 µM, DDE = dose-dependent effect
# Summary of the method: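 PC-3M cells grown in RPMI 1640 with 10% FBS and penicillin/streptomycin, trypsinized at 70% confluence, and seeded at 2×10^5 cells/mL overnight at 37 °C, 5% CO₂. Medium replaced with compound or 1% DMSO for 24 h. Nucleoli stained with Nucleolar-ID Green and nuclei with Hoechst 33342, then imaged by confocal microscopy. Bright green objects in three images per condition normalized to nuclei count; vehicle set to 100.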
# [17] = molecular target: 5-hydroxytryptamine receptor 3A (Homo sapiens) (UniProt P46098); assay: Binding affinity to 5-HT3 receptor (unknown origin) at 10000 nM by radioligand displacement assay relative to control
# COLO 205 = assay: Anticancer activity against human COLO 205 cells assessed as cell growth inhibition; format: functional, cell-based; settings: dose 1-100 µM, DDE = dose-dependent effect
# [18] = AUC (0 to 48 hrs) in female BALB/c mouse at 25 mg/kg, ip at 48 hrs by LC-MS/MS analysis; format: ADME, organism-based; design: time 48 hrs, dose 25 mg/kg, route ip; settings: in vivo
# Summary of the method: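 Fed female BALB/c mice, about 6–8 weeks old and 25–30 g, received a single IP dose. The vehicle was 5-10% NMP + 20% PEG400 + 70-75% (25% HP-β-CD in water), with the drug at 2.5/0.5 mg/mL. Blood was taken by retro-orbital puncture under isoflurane into K2EDTA tubes, 3 mice per time point, over 48 h. Plasma was prepared at 2000 g, 5 min, 4 °C, and measured by LC/MS/MS.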
# T47D = assay: Anticancer activity against human T47D cells assessed as cell growth inhibition; format: functional, cell-based; settings: dose 1-100 µM, DDE = dose-dependent effect
# Chain of Muscarinic acetylcholine receptor M3 (Homo sapiens) (P20309 whole entry, looked up): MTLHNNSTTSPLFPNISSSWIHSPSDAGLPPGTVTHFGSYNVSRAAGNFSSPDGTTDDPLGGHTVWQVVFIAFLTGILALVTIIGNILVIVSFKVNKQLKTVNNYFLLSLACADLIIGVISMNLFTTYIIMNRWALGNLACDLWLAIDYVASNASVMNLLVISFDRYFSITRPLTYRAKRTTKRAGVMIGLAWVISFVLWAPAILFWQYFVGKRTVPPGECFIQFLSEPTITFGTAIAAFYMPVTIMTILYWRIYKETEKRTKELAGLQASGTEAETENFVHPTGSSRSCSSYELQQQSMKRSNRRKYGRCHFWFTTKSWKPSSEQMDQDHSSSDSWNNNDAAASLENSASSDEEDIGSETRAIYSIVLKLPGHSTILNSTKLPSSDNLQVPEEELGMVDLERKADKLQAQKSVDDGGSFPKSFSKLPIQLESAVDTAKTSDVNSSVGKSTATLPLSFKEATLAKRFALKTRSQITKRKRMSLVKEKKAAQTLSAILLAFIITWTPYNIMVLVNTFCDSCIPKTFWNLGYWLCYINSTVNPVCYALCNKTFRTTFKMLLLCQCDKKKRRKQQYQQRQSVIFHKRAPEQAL
# Chain of Beta-3 adrenergic receptor (Homo sapiens) (P13945 whole entry, looked up, the tested form may be a part): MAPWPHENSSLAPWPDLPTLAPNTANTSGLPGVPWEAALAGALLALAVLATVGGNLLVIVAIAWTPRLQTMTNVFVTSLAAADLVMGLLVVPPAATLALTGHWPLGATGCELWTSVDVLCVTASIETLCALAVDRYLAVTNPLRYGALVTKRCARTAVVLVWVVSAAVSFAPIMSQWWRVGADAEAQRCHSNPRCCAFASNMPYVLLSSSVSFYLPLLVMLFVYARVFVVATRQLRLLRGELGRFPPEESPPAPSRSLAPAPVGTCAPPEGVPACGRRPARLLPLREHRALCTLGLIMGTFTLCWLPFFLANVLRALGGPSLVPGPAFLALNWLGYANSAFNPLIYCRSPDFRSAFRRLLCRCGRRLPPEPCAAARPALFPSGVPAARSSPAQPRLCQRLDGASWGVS
# Chain of Alpha-1A adrenergic receptor (Homo sapiens) (P35348 whole entry): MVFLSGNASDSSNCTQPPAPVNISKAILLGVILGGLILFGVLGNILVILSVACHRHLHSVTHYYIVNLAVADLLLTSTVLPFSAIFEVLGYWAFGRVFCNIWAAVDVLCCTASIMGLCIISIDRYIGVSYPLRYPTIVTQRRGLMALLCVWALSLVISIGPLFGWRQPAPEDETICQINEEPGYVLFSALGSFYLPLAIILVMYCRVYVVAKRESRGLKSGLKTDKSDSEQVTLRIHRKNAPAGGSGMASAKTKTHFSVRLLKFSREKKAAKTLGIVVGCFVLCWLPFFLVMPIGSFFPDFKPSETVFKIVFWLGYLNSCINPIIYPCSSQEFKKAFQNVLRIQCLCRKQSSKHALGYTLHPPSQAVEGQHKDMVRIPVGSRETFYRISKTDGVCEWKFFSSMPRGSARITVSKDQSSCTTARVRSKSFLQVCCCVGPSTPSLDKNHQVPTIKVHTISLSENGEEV
# Chain of 5-hydroxytryptamine receptor 5A (Homo sapiens) (P47898 whole entry): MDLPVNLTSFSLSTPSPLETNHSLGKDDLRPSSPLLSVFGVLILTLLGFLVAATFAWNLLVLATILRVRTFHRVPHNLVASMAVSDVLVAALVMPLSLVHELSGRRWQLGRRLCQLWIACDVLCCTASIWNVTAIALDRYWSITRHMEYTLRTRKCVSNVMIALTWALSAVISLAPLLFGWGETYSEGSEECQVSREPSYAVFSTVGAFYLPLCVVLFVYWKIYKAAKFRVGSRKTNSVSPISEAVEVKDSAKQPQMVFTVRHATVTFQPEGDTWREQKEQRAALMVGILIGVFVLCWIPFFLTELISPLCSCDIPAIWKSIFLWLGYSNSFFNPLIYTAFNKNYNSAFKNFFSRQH
# Chain of D(4) dopamine receptor (Homo sapiens) (P21917 whole entry): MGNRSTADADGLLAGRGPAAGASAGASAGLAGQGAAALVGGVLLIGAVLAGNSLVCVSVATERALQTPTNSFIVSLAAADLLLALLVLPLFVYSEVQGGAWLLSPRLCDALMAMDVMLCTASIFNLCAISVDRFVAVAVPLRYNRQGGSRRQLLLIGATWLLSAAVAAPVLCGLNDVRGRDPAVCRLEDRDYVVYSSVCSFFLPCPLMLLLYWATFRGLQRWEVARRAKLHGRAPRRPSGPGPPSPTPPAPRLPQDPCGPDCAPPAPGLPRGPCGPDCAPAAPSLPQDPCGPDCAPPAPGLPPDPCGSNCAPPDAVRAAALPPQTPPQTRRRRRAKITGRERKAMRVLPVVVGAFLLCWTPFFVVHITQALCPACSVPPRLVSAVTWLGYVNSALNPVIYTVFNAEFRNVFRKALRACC
# Chain of 5-hydroxytryptamine receptor 3A (Homo sapiens) (P46098 whole entry): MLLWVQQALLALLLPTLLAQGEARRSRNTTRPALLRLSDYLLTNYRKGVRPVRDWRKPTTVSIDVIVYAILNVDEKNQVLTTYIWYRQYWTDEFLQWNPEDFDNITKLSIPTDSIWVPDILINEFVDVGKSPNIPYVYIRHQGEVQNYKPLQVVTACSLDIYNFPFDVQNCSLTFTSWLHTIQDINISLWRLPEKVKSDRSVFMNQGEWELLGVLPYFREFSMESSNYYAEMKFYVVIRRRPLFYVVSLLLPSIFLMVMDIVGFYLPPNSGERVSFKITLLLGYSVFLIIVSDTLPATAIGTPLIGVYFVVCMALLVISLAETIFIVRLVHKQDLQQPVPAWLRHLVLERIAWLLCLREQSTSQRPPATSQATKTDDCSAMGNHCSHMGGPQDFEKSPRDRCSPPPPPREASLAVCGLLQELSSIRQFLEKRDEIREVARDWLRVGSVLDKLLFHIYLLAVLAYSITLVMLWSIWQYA
# Chain of Sigma non-opioid intracellular receptor 1 (Homo sapiens) (Q99720 whole entry): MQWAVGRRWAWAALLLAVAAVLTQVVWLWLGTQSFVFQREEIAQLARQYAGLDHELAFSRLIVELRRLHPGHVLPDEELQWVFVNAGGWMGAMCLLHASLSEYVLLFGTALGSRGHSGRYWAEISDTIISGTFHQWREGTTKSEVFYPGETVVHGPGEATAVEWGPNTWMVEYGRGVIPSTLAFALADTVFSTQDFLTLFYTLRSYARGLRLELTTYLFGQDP
# Chain of Muscarinic acetylcholine receptor M1 (Homo sapiens) (P11229 whole entry, the tested form may be a part): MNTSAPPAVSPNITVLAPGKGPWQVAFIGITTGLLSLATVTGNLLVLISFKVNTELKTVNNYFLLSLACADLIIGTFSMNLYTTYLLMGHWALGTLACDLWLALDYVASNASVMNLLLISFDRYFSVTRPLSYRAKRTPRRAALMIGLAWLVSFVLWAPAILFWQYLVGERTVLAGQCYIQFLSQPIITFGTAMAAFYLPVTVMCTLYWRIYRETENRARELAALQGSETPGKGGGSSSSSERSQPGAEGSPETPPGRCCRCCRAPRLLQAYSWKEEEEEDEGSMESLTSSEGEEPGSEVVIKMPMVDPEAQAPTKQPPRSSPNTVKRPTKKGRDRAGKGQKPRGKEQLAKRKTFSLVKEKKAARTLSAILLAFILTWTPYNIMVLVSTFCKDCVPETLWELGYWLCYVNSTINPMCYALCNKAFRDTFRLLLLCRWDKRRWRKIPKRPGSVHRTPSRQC
# Chain of 5-hydroxytryptamine receptor 6 (Homo sapiens) (P50406 whole entry): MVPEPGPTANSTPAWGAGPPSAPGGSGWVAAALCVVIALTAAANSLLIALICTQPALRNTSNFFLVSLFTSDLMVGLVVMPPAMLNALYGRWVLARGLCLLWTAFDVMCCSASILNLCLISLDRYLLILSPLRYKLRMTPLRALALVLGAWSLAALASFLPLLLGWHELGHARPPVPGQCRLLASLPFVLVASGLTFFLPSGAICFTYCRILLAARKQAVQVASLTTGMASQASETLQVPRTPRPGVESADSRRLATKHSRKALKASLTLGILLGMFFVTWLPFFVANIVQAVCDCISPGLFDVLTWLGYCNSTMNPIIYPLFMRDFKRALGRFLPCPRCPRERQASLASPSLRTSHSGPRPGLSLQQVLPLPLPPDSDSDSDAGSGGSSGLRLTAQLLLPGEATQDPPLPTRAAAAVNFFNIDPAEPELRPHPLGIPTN
compound,measurement,setting,value
N=c1c2c(-c3ccccc3)c(-c3ccccc3)n(Cc3ccccc3)c2ncn1[C@H]1CC[C@H](O)CC1 [ML-246],Activity,NCI-H522,Dde
same,Activity,DU-145,Dde
same,Activity,[1],< 50%
same,Activity,[2],< 50%
same,concentration at 48 h,[3],1320 nM
same,Activity,[4],< 50%
same,Activity,[5],< 50%
same,Activity,CCRF-CEM,Dde
same,Activity,786-0,Dde
same,Activity,A549,Dde
same,selectivity ratio,in vitro,38.3
same,Activity,MDA-MB-231,Dde
same,Activity,PC-3M [6],Dde
same,Activity,SK-OV-3,Dde
same,Activity,[7],< 50%
same,beta t1/2,[8],16.4 min
same,Activity,[9],< 50%
same,Activity,[10],< 50%
same,Activity,SF-539,Dde
same,solubility kinetic,[11],> 99 µM and > 47 µg/mL
same,Activity,RPMI-8226,Dde
same,Activity,OVCAR-8,Dde
same,Tmax,[12],15 min
same,Activity,NCI-H23,Dde
same,Activity,[13],< 50%
same,Activity,PC-3M [14],Toxic
same,Activity,[15],< 50%
same,Activity,PC-3M [16],Dde
same,Activity,[17],< 50%
same,Activity,COLO 205,Dde
same,AUC,[18],57.64 µM·h
same,Activity,T47D,Dde
